HIF activator = HIF pathway transcriptional activation; actives 0.32% (n = 300,000); U2OS HRE-luciferase reporter, luminescence; normalized: DMSO 0%, desferrioxamine 100%; AID 1910; activation, % at 7.5 µM (by protocol);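 active means mean activation of at least 10% of the iron chelator positive control signal, with at least half of replicates also reaching 10%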
ABCB6 inh 2 = blocks the human ABCB6 transporter; fluorescence ratio to DMSO, % at 10 µM; actives 0.19% (n = 360,000); Q9NP58; K562-ABCB6 porphyrin accumulation, flow cytometry, 1 h; stronger effect = lower value;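 active means fluorescence ratio to DMSO below 75%, the collection mean minus 3 SD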;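 further: signal is porphyrin accumulated inside mitochondria; lower ratio means ABCB6 inhibition with less porphyrin fluorescence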
SR-BI uptake up = SR-BI HDL lipid transfer activation | activation, % at 12.5 µM | CHO ldlA[mSR-BI] cells, DiI-HDL uptake fluorescence, 3 h; 100 = double the neutral-control signal | actives 0.096% (n = 320,000);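 active means mean replicate activation of at least 60% and every replicate at or above 60%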
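Test system: SR-BI-overexpressing, LDLR-lacking CHO cells. Measured by: DiI fluorescence, bottom read. Medium: Ham's F12 with 0.5% BSA, HEPES 25 mM, pH 7.4. Timing: 3 h uptake period with compound, 37 °C.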
GAA850 FXN act = increases GAA850 frataxin promoter reporter activity; actives 0.56% (n = 360,000); activation, % at 6 µM; HEK293 lucGAA850 FXN promoter luciferase reporter, 24 h; percent of 10 µM SAHA response; AID 540364;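 active means activation above the average of all compounds screened plus 3 SD, cutoff fixed separately per campaign, cut at about 7.5% in these data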
AHR act = activates the human aryl hydrocarbon receptor; AHR-responsive luciferase reporter cells, luminescence; P35869; actives 2.5% (n = 320,000); activation, % at 5 µM; in the data active means activation above about 47%
Target sequence (P35869 whole entry, looked up): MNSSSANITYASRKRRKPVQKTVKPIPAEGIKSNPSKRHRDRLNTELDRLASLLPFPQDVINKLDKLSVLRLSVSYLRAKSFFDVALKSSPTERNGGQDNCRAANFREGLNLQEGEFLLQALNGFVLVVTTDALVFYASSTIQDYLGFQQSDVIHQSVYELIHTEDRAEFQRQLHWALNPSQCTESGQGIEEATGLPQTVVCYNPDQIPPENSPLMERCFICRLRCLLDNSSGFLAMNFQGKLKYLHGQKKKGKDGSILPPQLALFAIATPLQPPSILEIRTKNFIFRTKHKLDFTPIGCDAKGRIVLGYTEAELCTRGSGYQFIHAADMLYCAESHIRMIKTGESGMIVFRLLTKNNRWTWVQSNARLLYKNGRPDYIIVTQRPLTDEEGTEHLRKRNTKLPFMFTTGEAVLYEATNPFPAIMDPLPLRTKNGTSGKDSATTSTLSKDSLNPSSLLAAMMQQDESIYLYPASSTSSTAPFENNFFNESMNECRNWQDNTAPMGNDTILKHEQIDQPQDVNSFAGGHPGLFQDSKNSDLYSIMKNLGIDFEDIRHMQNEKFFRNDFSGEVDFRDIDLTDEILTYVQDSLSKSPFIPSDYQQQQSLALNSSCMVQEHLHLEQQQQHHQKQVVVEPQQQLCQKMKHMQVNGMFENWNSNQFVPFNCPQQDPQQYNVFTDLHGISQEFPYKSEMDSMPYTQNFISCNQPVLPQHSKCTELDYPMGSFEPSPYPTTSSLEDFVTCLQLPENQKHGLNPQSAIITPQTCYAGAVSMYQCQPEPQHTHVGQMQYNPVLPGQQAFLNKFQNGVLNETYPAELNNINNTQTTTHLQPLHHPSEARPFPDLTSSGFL
SR-BI DiI inh = blocks mouse SR-BI lipid uptake from DiI-HDL | ldlA[mSR-BI] CHO cells, DiI-HDL uptake fluorescence, 3 h | Q61009 | actives 0.96% (n = 320,000) | inhibition, % at 12.5 µM;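 active means mean replicate inhibition of at least 70% and a set share of replicates each scoring 70 or more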
GAA30 counter = counter-screen for GAA850 frataxin promoter activators: GAA30 promoter activation; shares compounds with GAA850 FXN act; HEK293 lucGAA30 FXN promoter luciferase, 24 h; DMSO = 0%, 5 µM ipriflavone = 100%; activation, % at 6 µM; actives 66% (n = 1,900); AID 588350;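 active means mean activation above the mean of solvent-only control wells plus 3 SD, cut at about 22% in these data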;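 further: counterscreen of GAA850 promoter hits where activity marks nonselective or luminescence artifacts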
GAA850 confirm = GAA850 FXN promoter activation confirmation. shares compounds with GAA850 FXN act. HEK293 lucGAA850 FXN promoter luciferase reporter, 24 h; 100% = activation by SAHA. activation, % at 6 µM. actives 86% (n = 1,900). AID 588351;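 active means mean activation above a set limit taken from the primary screen, cut at about 8% in these data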
Large screens that a line does not name were inactive (follow-up assays come after a bar, where shown). Most compounds without a hit are left out; they make up all but 3.9% or so of the library.

O=C(NCc1ccco1)C1CCN(S(=O)(=O)c2ccc(-n3cnnn3)cc2)CC1	none
COc1cccc(C(=O)Nc2nnc(-c3ccccc3)s2)c1	GAA850 FXN act 8.0 (no result: AHR act) | GAA30 counter 80 | GAA850 confirm 35
Nc1ccc2c(c1)C(=NO)c1cc([N+](=O)[O-])ccc1-2	GAA850 FXN act 13 (no result: HIF activator, AHR act) | GAA30 counter 79 | GAA850 confirm 35
COc1ccc(-c2nnc(SCC(=O)N3CCOCC3)o2)cc1	GAA850 FXN act 7.7 | GAA30 counter 101 | GAA850 confirm 30
CCCCC1(Cc2cccc([N+](=O)[O-])c2)C(=O)N(c2ccccc2)N(c2ccccc2)C1=O	GAA850 FXN act 8.2 (no result: SR-BI uptake up, SR-BI DiI inh) | GAA30 counter inactive | GAA850 confirm inactive
O=C(C(Cc1ccccc1)NS(=O)(=O)c1cccc2cccnc12)N1CCc2ccccc21 (centres undefined)	GAA850 FXN act 13 (no result: HIF activator) | GAA30 counter 24 | GAA850 confirm 9.1
CCCC(C)Sc1nc2c([nH]1)c(=S)n(C)c(=O)n2C (centres undefined)	GAA850 FXN act 10 (no result: HIF activator, AHR act) | GAA30 counter inactive | GAA850 confirm 18
O=C1C=C(NC2=CC3OC(c4ccccc4)OCC3OC2=O)CCC1 (centres undefined)	none
Cc1ccc2nc(Nc3ccc4[nH]c(=O)[nH]c4c3)c(-n3nc(C)cc3C)nc2c1	GAA850 FXN act 9.1 | GAA30 counter 77 | GAA850 confirm 29
Cc1ccc(C(=O)Nc2ccc(OCc3ccccc3)cc2)cc1[N+](=O)[O-]	none
Cc1cc(NC(=O)c2ccc3nc(C)sc3c2)no1	GAA850 FXN act 7.7 | GAA30 counter 111 | GAA850 confirm 33
CCOC(=O)c1ccc(NC(=O)C2CCCN(S(=O)(=O)c3cnc[nH]3)C2)cc1 (centres undefined)	none (no result: HIF activator)
O=C1CN(c2nc(-c3cccnc3)nc3sc4c(c23)CCCC4)CCN1	GAA850 FXN act 10 | GAA30 counter inactive | GAA850 confirm 21
O=C(NC(=S)N1CCCc2ccccc21)c1ccccc1	none
Cc1cc2n(n1)C(c1ccsc1)Nc1ccccc1-2 (centres undefined)	none
CC1CN(S(=O)(=O)c2cccc(C(=O)Nc3ccccc3N3CCOCC3)c2)CC(C)O1 (centres undefined)	none (no result: HIF activator, AHR act)
COc1cccc(NC(=O)c2ccc3nc(C)sc3c2)c1	GAA850 FXN act 7.6 | GAA30 counter 120 | GAA850 confirm 40
CCOc1ccc2[nH]c(=O)c(CN(CCN3CCCC3)C(=S)Nc3ccccc3OCC)cc2c1	none
COc1ccc(NC(=S)Nc2ccccn2)c(OC)c1	HIF activator inconclusive, GAA850 FXN act 8.1 | GAA30 counter 107 | GAA850 confirm 46
COC(=O)COc1ccc(S(=O)(=O)N2CCOCC2)cc1C	none
CC1(Cc2ccc(Cl)cc2)C(=O)Nc2ccc(S(=O)(=O)NC3CCCCC3)cc21 (centres undefined)	GAA850 FXN act 8.3 (no result: HIF activator, SR-BI uptake up, AHR act, SR-BI DiI inh) | GAA30 counter inactive | GAA850 confirm inactive
CCCc1nnc(SCC(=O)Nc2nccs2)o1	none (no result: SR-BI uptake up, SR-BI DiI inh)
COc1cccc2c1cc1c(=O)n(CC(=O)N3CCCC3)nc(C)n12	none (no result: HIF activator, AHR act)
Fc1cccc(F)c1/C=C/c1ccc2ccccc2n1	GAA850 FXN act 8.0, AHR act 48 | GAA30 counter 108 | GAA850 confirm 34
Cc1nc2c(-c3ccccc3)cnn2c(N2CCOCC2)c1C	GAA850 FXN act 8.3 | GAA30 counter 127 | GAA850 confirm 44
COC(=O)c1ccc(CSc2nc3ccccc3c(=O)n2-c2ccccc2)o1	GAA850 FXN act 16 | GAA30 counter inactive | GAA850 confirm 12
O=C(Oc1c(CN2CCOCC2)cc(Cl)c2cccnc12)c1ccccc1Cl	GAA850 FXN act 13 | GAA30 counter inactive | GAA850 confirm 19
COC(=O)CN1C(c2ccc(Cl)cc2)=Nc2ccc(Cl)cc2C1c1ccccc1 (centres undefined)	GAA850 FXN act 13 | GAA30 counter inactive | GAA850 confirm 11
Cc1ccc(-c2cc(=O)c3cc(Cl)ccc3[nH]2)cc1	none (no result: ABCB6 inh 2, SR-BI uptake up, GAA850 FXN act, SR-BI DiI inh)
CCCCOc1ccc(C(=O)NCCc2ccccc2)cc1	none
Cn1c(CNc2ccc(O)cc2)nc2ccccc21	GAA850 FXN act 8.3 | GAA30 counter 86 | GAA850 confirm 26
CC(=O)c1c[nH]c(C(=O)NC2CCCCCC2)c1	none
CCCCC1(CC(=O)OCC)C(=O)N(c2ccccc2)N(c2ccccc2)C1=O	GAA850 FXN act 9.1 | GAA30 counter inactive | GAA850 confirm 9.7
Cc1cc(Cl)c2oc(C(=O)N(C)C3CCOC3)c(C)c2c1 (centres undefined)	GAA850 FXN act 9.8 | GAA30 counter 98 | GAA850 confirm 38
O=C(CNc1cccc2ccccc12)N/N=C/C(Br)=C/c1ccccc1	GAA850 FXN act 13 | GAA30 counter inactive | GAA850 confirm inactive
O=C(O)Cn1ccc2ccccc21	none
COc1cc2c(cc1OC)CN(C(=O)c1cccc([N+](=O)[O-])c1)CC2	none
O=C1[C@H]2[C@@H](c3ccc(F)cc3)N3C(=O)N(c4cccc(Cl)c4)C(=O)[C@@]3(Cc3ccccc3)[C@H]2C(=O)N1C1CCCCC1	GAA850 FXN act 9.3 | GAA30 counter inactive | GAA850 confirm inactive
O=C(N/N=C/C(Br)=C/c1ccccc1)c1cc(-c2ccco2)[nH]n1	GAA850 FXN act 8.3 | GAA30 counter inactive | GAA850 confirm 13
CC(=O)c1sc(NC(=O)CCS(=O)(=O)c2ccccc2)nc1C	none
Cc1nonc1C(=O)N/N=C/c1ccc(O)c(O)c1	GAA850 FXN act 9.4 | GAA30 counter 30 | GAA850 confirm 8.4
CCC(CC)NC(=O)c1cc2c(C)nn(Cc3ccccc3Cl)c2s1	none
Cc1ccc2nc(-c3ccccc3)cc(C(=O)Nc3cccnc3)c2c1	none (no result: HIF activator)
CC(C)c1ccc(N(C(=O)c2ccco2)C(C(=O)NC2CCCC2)c2ccncc2)cc1 (centres undefined)	GAA850 FXN act 10 | GAA30 counter 106 | GAA850 confirm 38
